Values after ≈ are worked out from the molar mass of the structure shown. Active and inactive are the calls of the source. The rule behind the calls is not given here.
What was measured:
Cannabinoid receptor 2 = Cannabinoid receptor 2 (Homo sapiens, UniProt P34972); experiment: Agonist activity at human CB2 receptor; format: functional
Cannabinoid receptor 1 = Cannabinoid receptor 1 (Homo sapiens, UniProt P21554); experiment: Agonist activity at human CB1 receptor; format: functional
[1] = Drug metabolism in human liver microsomes after 15 mins; format: ADME, Microsome; details: read-out: Drug metabolism
[2] = Kinetic solubility of the compound at pH 7.4; format: physicochemical; details: buffer, read-out: Kinetic_solubility
[3] = Half life in Sprague-Dawley rat at 2.5 mg/kg, iv; format: ADME, organism-based; set-up: dose 2.5 mg/kg, route intravenous; details: in vivo
Rattus norvegicus [4] = experiment: Antiallodynic activity in rat chronic constriction injury-induced neuropathic pain model assessed as reversal of pain response at 40 mg/kg/day, sc; format: functional, organism-based
Procedure, shortened: (§1)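 Chronic constriction injury of rats (n = 7 per group); daily subcutaneous dosing over repeated days, with morphine as comparator. Cold allodynia read as lifting on a cold plate at 0 °C for 4 min.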

Rattus norvegicus [5] = species: Rattus norvegicus; experiment: Antihyperalgesic activity against Freund's adjuvant-induced thermal hyperalgesia in rat; format: functional, organism-based
Rattus norvegicus [6] = experiment: Antinociceptive activity in rat at 10 mg/kg by tail withdrawal reflex test; format: functional, organism-based; set-up: dose 10 mg/kg
[7] = Drug metabolism in rat liver microsomes at 5 uM after 60 mins; format: ADME, Microsome; details: read-out: Drug metabolism
Procedure, shortened: (§2)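 Test compound incubated at 5 µM with liver microsomes (human, rat, mouse or dog) for 60 min; read-out is % of compound metabolised.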

Rattus norvegicus [8] = experiment: Antinociceptive activity in rat at 10 mg/kg by paw flick test; format: functional, organism-based; set-up: dose 10 mg/kg
[9] = Volume of distribution in Beagle dog at 1 mg/kg, iv and 5 mg/kg, po; format: ADME, organism-based, Canis lupus familiaris; details: in vivo
Procedure, shortened: (§3)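 Beagle dogs dosed at 1 mg/kg iv and 5 mg/kg po; plasma kinetics give clearance, volume of distribution, iv and po half-life, and absolute oral bioavailability.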

[10] = Absolute oral bioavailability in Sprague-Dawley rat at 10 mg/kg; format: ADME, organism-based; details: in vivo
[11] = Clearance in Beagle dog at 1 mg/kg, iv and 5 mg/kg, po; format: ADME, organism-based, Canis lupus familiaris; details: in vivo; procedure, shortened: as §3
Rattus norvegicus [12] = experiment: Antiallodynic activity in rat chronic constriction injury-induced neuropathic pain model assessed as reversal of pain response at 40 mg/kg/day, sc after 12 days; format: functional, organism-based; procedure, shortened: as §1
Rattus norvegicus [13] = species: Rattus norvegicus; experiment: Antihyperalgesic activity against carrageenan-induced thermal hyperalgesia in rat; format: functional, organism-based
[14] = Solubility of the compound in 10% cyclodextrin
[15] = Drug metabolism in human liver microsomes at 5 uM after 60 mins; format: ADME, Microsome; details: read-out: Drug metabolism; procedure, shortened: as §2
[16] = Half life in Beagle dog at 1 mg/kg, iv; format: ADME, organism-based, Canis lupus familiaris; set-up: dose 1 mg/kg, route intravenous; details: in vivo; procedure, shortened: as §3
Rattus norvegicus [17] = experiment: Antinociceptive activity in rat at 10 mg/kg by hot plate method; format: functional, organism-based; set-up: dose 10 mg/kg
Mus musculus = experiment: Antiinflammatory activity in mouse EAE model of multiple sclerosis assessed as delay in neurological signs of autoimmune encephalomyelitis disease progression at 40 mg/kg/day, po administered from day 8 to day 16; format: functional, organism-based
Procedure, shortened: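 Mice with experimental autoimmune encephalomyelitis given chronic oral dosing at 40 mg/kg; neurological signs scored as EAE disease scores over time.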

[18] = Lipophilicity, Log P of the compound; format: physicochemical; details: octanol/water
[19] = Clearance in Sprague-Dawley rat at 2.5 mg/kg, iv and 10 mg/kg, po; format: ADME, organism-based; details: in vivo
Rattus norvegicus [20] = experiment: Toxicity in rat up to 40 mg/kg, ip by modified tetrad test; format: organism-based; set-up: dose 40 mg/kg, route intraperitoneal; details: in vivo
[21] = Ratio drug uptake in brain to plasma of Sprague-Dawley rat at 2.5 mg/kg, iv and 10 mg/kg, po; format: ADME, organism-based; details: read-out: BPR
Procedure, shortened: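 Rat tissue distribution study; brain and plasma levels compared as brain/plasma ratio.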

[22] = Volume of distribution in Sprague-Dawley rat at 2.5 mg/kg, iv and 10 mg/kg, po; format: ADME, organism-based; details: in vivo
[23] = Half life in Sprague-Dawley rat at 10 mg/kg, po; format: ADME, organism-based; set-up: dose 10 mg/kg, route oral; details: in vivo
[24] = Half life in Beagle dog at 5 mg/kg, po; format: ADME, organism-based, Canis lupus familiaris; set-up: dose 5 mg/kg, route oral; details: in vivo; procedure, shortened: as §3
[25] = Drug metabolism in dog liver microsomes at 5 uM after 60 mins; format: ADME, Canis lupus familiaris, Microsome; details: read-out: Drug metabolism; procedure, shortened: as §2
[26] = Solubility of the compound in water; format: physicochemical
[27] = Drug metabolism in mouse liver microsomes at 5 uM after 60 mins; format: ADME, Microsome; details: read-out: Drug metabolism; procedure, shortened: as §2
[28] = Absolute oral bioavailability in Beagle dog at 5 mg/kg; format: ADME, organism-based, Canis lupus familiaris; details: in vivo; procedure, shortened: as §3
Rattus norvegicus [29] = experiment: Antiallodynic activity in rat chronic constriction injury-induced neuropathic pain model assessed as reversal of pain response at 10 to 40 mg/kg/day, sc; format: functional, organism-based; procedure, shortened: as §1
Rattus norvegicus [30] = experiment: Toxicity in rat assessed as decrease in body temperature at 10 mg/kg, ip by modified tetrad test; format: organism-based; set-up: dose 10 mg/kg, route intraperitoneal; details: in vivo

Sequence of Cannabinoid receptor 1 (P21554 whole entry): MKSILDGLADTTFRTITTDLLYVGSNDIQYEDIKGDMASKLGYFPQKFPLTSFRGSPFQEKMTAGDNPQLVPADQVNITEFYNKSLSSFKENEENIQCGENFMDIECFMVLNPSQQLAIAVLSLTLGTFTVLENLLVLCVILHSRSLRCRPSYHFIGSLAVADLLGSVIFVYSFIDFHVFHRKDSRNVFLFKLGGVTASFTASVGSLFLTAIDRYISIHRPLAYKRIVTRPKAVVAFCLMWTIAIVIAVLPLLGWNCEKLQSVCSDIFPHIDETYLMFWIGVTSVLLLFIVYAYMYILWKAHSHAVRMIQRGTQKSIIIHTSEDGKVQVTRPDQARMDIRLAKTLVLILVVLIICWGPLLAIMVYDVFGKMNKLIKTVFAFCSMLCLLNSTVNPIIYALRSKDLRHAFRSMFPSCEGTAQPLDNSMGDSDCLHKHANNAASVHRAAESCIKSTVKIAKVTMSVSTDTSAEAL
Sequence of Cannabinoid receptor 2 (P34972 whole entry): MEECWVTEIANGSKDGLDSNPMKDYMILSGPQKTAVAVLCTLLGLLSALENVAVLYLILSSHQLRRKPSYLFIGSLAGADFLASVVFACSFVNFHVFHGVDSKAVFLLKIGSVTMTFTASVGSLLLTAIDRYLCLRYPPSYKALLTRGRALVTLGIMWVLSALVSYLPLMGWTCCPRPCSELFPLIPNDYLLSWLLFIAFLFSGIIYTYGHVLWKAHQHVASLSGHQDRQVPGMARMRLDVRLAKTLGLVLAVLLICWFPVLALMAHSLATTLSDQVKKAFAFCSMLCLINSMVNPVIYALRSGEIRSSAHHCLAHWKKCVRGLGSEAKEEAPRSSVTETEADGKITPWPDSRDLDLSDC

SMILES: CC(=O)NCCCCCc1cc(S(=O)(=O)c2ccc3c(c2)nc(C(C)(C)C)n3CC2CCOCC2)ccn1
- EC50 (Cannabinoid receptor 2): 5.6 nM
- EC50 (Cannabinoid receptor 1): > 10000 nM
- metabolised at 0.25 h [1]: 86%

SMILES: COCC(=O)N1CCC(Cn2c(C(C)(C)C)nc3cc(S(=O)(=O)CCCC(F)(F)F)ccc32)CC1
- EC50 (Cannabinoid receptor 1): > 10000 nM

SMILES: COC(=O)N1CCC(Cn2c(C(C)(C)C)nc3cc(S(=O)(=O)CCCC(F)(F)F)ccc32)CC1
- EC50 (Cannabinoid receptor 1): > 10000 nM
- metabolised at 0.25 h [1]: 54%

SMILES: CC(=O)N1CCC(Cn2c(C(C)(C)C)nc3cc(S(=O)(=O)CCCO)ccc32)CC1
- EC50 (Cannabinoid receptor 1): > 10000 nM

SMILES: COCCCc1cc(S(=O)(=O)c2ccc3c(c2)nc(C(C)(C)C)n3CC2CCOCC2)ccn1
- EC50 (Cannabinoid receptor 2): 1.1 nM
- EC50 (Cannabinoid receptor 1): > 10000 nM
- metabolised at 0.25 h [1]: 93%

SMILES: CCOc1cc(S(=O)(=O)c2ccc3c(c2)nc(C(C)(C)C)n3CC2CCOCC2)ccn1
- EC50 (Cannabinoid receptor 1): 1280 nM
- metabolised at 0.25 h [1]: 48%
- solubility kinetic [2]: < 1 µM

SMILES: CC(=O)N1CCC(Cn2c(C(C)(C)C)nc3cc(S(=O)(=O)c4nccs4)ccc32)CC1
- half-life [3]: 3.5 h
- Activity (Rattus norvegicus [4]): Active
- Activity (Rattus norvegicus [5]): inactive
- EC50 (Cannabinoid receptor 2): 7.7 nM
- Activity (Rattus norvegicus [6]): inactive
- metabolised at 1 h, 5 µM [7]: 0%
- Activity (Rattus norvegicus [8]): inactive
- Vd [9]: 3.7 L/kg
- bioavailability [10]: 35%
- EC50 (Cannabinoid receptor 1): 3430 nM
- clearance [11]: 11.7 mL/min/kg
- Activity (Rattus norvegicus [12]): Active
- Activity (Rattus norvegicus [13]): inactive
- solubility [14]: 8000 µg/mL (≈ 17.4 mM)
- metabolised at 1 h, 5 µM [15]: 12%
- half-life [16]: 4 h
- Activity (Rattus norvegicus [17]): inactive
- Activity (Mus musculus): Active
- logP [18]: 1.9
- metabolised at 0.25 h [1]: 9%
- clearance [19]: 53.3 mL/min/kg
- Activity (Rattus norvegicus [20]): Non-toxic
- Kp [21]: 0.05
- Vd [22]: 1.3 L/kg
- half-life [23]: 3.1 h
- half-life [24]: 5 h
- metabolised at 1 h, 5 µM [25]: 0%
- solubility [26]: 20 µg/mL (≈ 0.0434 mM)
- metabolised at 1 h, 5 µM [27]: 6%
- bioavailability [28]: 100%

SMILES: CC(=O)N1CCC(Cn2c(C(C)(C)C)nc3cc(S(=O)(=O)CC4CC4)ccc32)CC1
- half-life [3]: 1.3 h
- Activity (Rattus norvegicus [5]): inactive
- EC50 (Cannabinoid receptor 2): 8.2 nM
- Activity (Rattus norvegicus [6]): inactive
- metabolised at 1 h, 5 µM [7]: 0%
- Activity (Rattus norvegicus [8]): inactive
- Vd [9]: 1.9 L/kg
- bioavailability [10]: 56%
- EC50 (Cannabinoid receptor 1): > 10000 nM
- clearance [11]: 13.3 mL/min/kg
- Activity (Rattus norvegicus [13]): inactive
- solubility [14]: 25000 µg/mL (≈ 57.9 mM)
- Activity (Rattus norvegicus [29]): inactive
- metabolised at 1 h, 5 µM [15]: 5%
- half-life [16]: 3 h
- Activity (Rattus norvegicus [17]): inactive
- Activity (Mus musculus): Active
- logP [18]: 1.67
- metabolised at 0.25 h [1]: 18%
- clearance [19]: 41.7 mL/min/kg
- Activity (Rattus norvegicus [20]): Non-toxic
- Kp [21]: 0.18
- Vd [22]: 4.4 L/kg
- half-life [23]: 4 h
- half-life [24]: 3.2 h
- metabolised at 1 h, 5 µM [25]: 4%
- solubility [26]: 1500 µg/mL (≈ 3.48 mM)
- metabolised at 1 h, 5 µM [27]: 12%
- bioavailability [28]: 86%

SMILES: CC(C)(C)c1nc2cc(S(=O)(=O)c3nccs3)ccc2n1CC1CCN(C=O)CC1
- EC50 (Cannabinoid receptor 2): 8.4 nM
- EC50 (Cannabinoid receptor 1): 321 nM
- Activity (Rattus norvegicus [30]): Toxic

SMILES: CCC(=O)N1CCC(Cn2c(C(C)(C)C)nc3cc(S(=O)(=O)CCCC(F)(F)F)ccc32)CC1
- EC50 (Cannabinoid receptor 1): > 10000 nM
- metabolised at 0.25 h [1]: 4%

SMILES: CC(=O)N1CCC(Cn2c(C(C)(C)C)nc3cc(S(=O)(=O)c4ccncc4)ccc32)CC1
- EC50 (Cannabinoid receptor 2): 4.6 nM
- EC50 (Cannabinoid receptor 1): > 10000 nM
- metabolised at 0.25 h [1]: 29%

SMILES: CCS(=O)(=O)c1ccc2c(c1)nc(C(C)(C)C)n2CC1CCN(C=O)CC1
- EC50 (Cannabinoid receptor 2): 23 nM
- EC50 (Cannabinoid receptor 1): > 10000 nM
- metabolised at 0.25 h [1]: 7%

SMILES: CC(=O)N1CCC(Cn2c(C(C)(C)C)nc3cc(S(=O)(=O)CCCC(F)(F)F)ccc32)CC1
- EC50 (Cannabinoid receptor 2): 13 nM
- EC50 (Cannabinoid receptor 1): > 10000 nM
- metabolised at 0.25 h [1]: 17%

SMILES: CC(C)(C)c1nc2cc(S(=O)(=O)CCCC(F)(F)F)ccc2n1CC1CCN(C=O)CC1
- EC50 (Cannabinoid receptor 1): 5620 nM
- metabolised at 0.25 h [1]: 17%

SMILES: CC(C)(C)c1nc2cc(S(=O)(=O)CC3CC3)ccc2n1CC1CCN(C=O)CC1
- EC50 (Cannabinoid receptor 1): 2510 nM
- metabolised at 0.25 h [1]: 16%

— ChEMBL document CHEMBL1949649, “5-sulfonyl-benzimidazoles as selective CB2 agonists-part 2” (Bioorg Med Chem Lett, 2012)
